Laboratory results: paper PMC6643050 (Lipids, 2018)
Several values for one entry are separate records, joined by “and”; a condition that tells them apart may be missing. Equal entries are not always repeated.

How the values were obtained:
Δ^1–28 L-PGDS [1] = target: T1, Δ^1–28 L-PGDS (Homo sapiens, UniProt P41222); experiment: Intrinsic tryptophan fluorescence quenching assay; assay type: binding; conditions: compound 20 μM, L-PGDS 1.5 μM, pH 8.0; mean ± SE
T1 sequence (P41222 29-190): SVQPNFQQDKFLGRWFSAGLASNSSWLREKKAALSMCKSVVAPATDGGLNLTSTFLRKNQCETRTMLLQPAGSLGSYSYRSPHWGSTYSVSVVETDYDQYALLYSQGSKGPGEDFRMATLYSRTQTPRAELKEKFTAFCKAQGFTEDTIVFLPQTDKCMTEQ
Outline: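 Recombinant human Δ1–28 L-PGDS, delipidated on hydroxypropyl-beaded dextran (1 h, 37 °C), used at 1.5 μM in 5 mM Tris–HCl pH 8.0. Test compound (2 mM DMSO stock) added at 20 μM final; equilibrated 30 min at 25 °C. Tryptophan fluorescence read at ex/em 282/340 nm and corrected for nonspecific effects with N-acetyl-L-tryptophanamide (1.5 μM). Reported relative to vehicle; ≥3 independent assays.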

Δ^1–28 L-PGDS [2] = target: T1, Δ^1–28 L-PGDS; experiment: Fluorescence displacement binding assay; conditions: for Binding to Δ^1–28 L-PGDS, DAUDA displacement: DAUDA probe
Δ^1–28 L-PGDS [3] = target: T1, Δ^1–28 L-PGDS; experiment: Determination of fluorescent probe binding affinity
L-PGDS = conditions: known high-affinity L-PGDS ligand; ref Breustedt et al., 2006; cited from earlier work
[4] = DAUDA (500 nM) displacement, L-PGDS 3 μM, pH 7.6, 25 °C, mean ± SE
[5] = Ki, DAUDA (500 nM) displacement, L-PGDS 3 μM, pH 7.6, 25 °C, mean ± SE

| Compound | Quenching (%), fluorescence reduction relative to vehicle-treated Δ^1–28 L-PGDS (Δ^1–28 L-PGDS [1]) [%] | Ki (Δ^1–28 L-PGDS [2]; [5]) | also measured |
| --- | --- | --- | --- |
| CCCCCc1cc(O)c2c(c1)OC(C)(C)[C@@H]1CCC(C(=O)O)=C[C@@H]21 [THC-COOH, 11-nor-9-carboxy-Δ^9-tetrahydrocannabinol] | 15.6 ± 1.3 | – | Ki (Δ^1–28 L-PGDS [2]; [4]): 7.8 ± 1.7 µM; Ki (Δ^1–28 L-PGDS [2]; DAUDA displacement): 7.8 ± 1.7 µM |
| CCCCCC/C=C\CCCCCCCC(=O)O [PLA, palmitoleic acid] | 11.9 ± 2.3 | 3.7 ± 0.5 µM | – |
| CCCCCc1cc(O)c2c(c1)OC(C)(C)[C@@H]1CCC(C)=C[C@@H]21 [THC, Δ^9-tetrahydrocannabinol] | 14.0 ± 2.2 | – | Ki (Δ^1–28 L-PGDS [2]; [4]): 175 ± 26 µM |
| CCCCCCCC/C=C\CCCCCCCC(N)=O [Oleamide] | 3.6 ± 2.0 | > 200 µM | – |
| CN(C)c1cccc2c(S(=O)(=O)NCCCCCCCCCCC(=O)O)cccc12 [DAUDA, 11-(dansylamino)undecanoic acid] | – | – | Kd (Δ^1–28 L-PGDS [3]): 0.96 ± 0.08 µM |
| CCCCCCC(CCCCCCCCCCC(=O)O)N(C)c1ccc([N+](=O)[O-])c2nonc12 (centres unmarked) [NBD-stearate, 12-N-methyl-(7-nitrobenz-2-oxa-1,3-diazo)aminostearic acid] | – | – | Binding of fluorescent probe (Δ^1–28 L-PGDS [3]; L-PGDS 1 μM titrated with probe): did not exhibit appreciable binding |
| CCCCC[C@H](O)/C=C/[C@@H]1[C@@H](C/C=C\CCCC(=O)NCCO)[C@@H](O)C[C@H]1O [Prostamide F2α] | 0.1 ± 2.6 | – | Ki (Δ^1–28 L-PGDS [2]; [4]): > 200 µM; Binding to Δ^1–28 L-PGDS, DAUDA displacement (Δ^1–28 L-PGDS [2]): not found to bind with any appreciable affinity |
| prostaglandin E2-glyceryl ester [PGE2-GE] | 15.1 ± 1.7 | – | Ki (Δ^1–28 L-PGDS [2]; [4]): 11.2 ± 1.2 µM |
| CCCCCCCC/C=C\CCCCCCCC(=O)O [OLA, oleic acid] | 15.1 ± 3.7 | 1.8 ± 0.9 µM | – |
| CCCCC[C@H](O)/C=C/[C@@H]1[C@@H](C/C=C\CCCC(=O)O)[C@@H](O)C[C@H]1O [PGF2α, prostaglandin F2α] | 2.7 ± 1.7 | 81 ± 9 µM | – |
| CCCCC/C=C\C/C=C\C/C=C\C/C=C\CCCC(=O)OC(CO)CO [2-AG, 2-arachidonoylglycerol] | −0.8 ± 3.0 | > 200 µM | Binding to Δ^1–28 L-PGDS, DAUDA displacement (Δ^1–28 L-PGDS [2]): did not bind |
| 11-hydroxy-Δ^9-tetrahydrocannabinol [11-OH-THC] | 9.7 ± 1.3 | – | Ki (Δ^1–28 L-PGDS [2]; [4]): 61 ± 14 µM; Ki (Δ^1–28 L-PGDS [2]; DAUDA displacement): 61 ± 14 µM |
| O=C(O)C1[C@H](c2ccccc2)C(C(=O)Oc2cccc3ccccc23)[C@H]1c1ccccc1 (some centres unmarked) [SBFI-26] | 33.3 ± 2.2 | – | Ki (Δ^1–28 L-PGDS [2]; [4]): 3 ± 0.5 µM |
| CCCCCCCCCCCCCCCC(=O)NCCO [PEA, palmitoylethanolamide] | 1.3 ± 4.7 | > 200 µM | Binding to Δ^1–28 L-PGDS, DAUDA displacement (Δ^1–28 L-PGDS [2]): did not display any appreciable binding |
| C=C(C)[C@@H]1CCC(C)=C[C@H]1c1c(O)cc(CCCCC)cc1O [CBD, cannabidiol] | 7.2 ± 2.1 | 77.9 ± 3.9 µM | – |
| CC1=C(/C=C/C(C)=C/C=C/C(C)=C/C(=O)O)C(C)(C)CCC1 [all-trans retinoic acid] | 71.1 ± 1.4 | – | Kd (L-PGDS): 0.29 µM |
| CCCCC[C@H](O)/C=C/[C@H]1[C@H](O)CC(=O)[C@@H]1C/C=C\CCCC(=O)O [PGE2, prostaglandin E2] | 6.5 ± 1.5 | 128 ± 16 µM | – |
| CCCCCCC(C)(C)c1cc(O)c2c(c1)OC(C)(C)[C@@H]1CC=C(C(=O)O)C[C@@H]21 [AJA, ajulemic acid] | 21.9 ± 2.9 | 2.2 µM and 2.3 µM | – |
| CCCCC/C=C\C/C=C\C/C=C\C/C=C\CCCC(=O)NCCO [AEA, N-arachidonoylethanolamine] | 3.1 ± 3.3 | > 200 µM | Affinity for Δ^1–28 L-PGDS, ANS displacement (Δ^1–28 L-PGDS [2]; ANS probe (500 nM)): lack of affinity; Binding to Δ^1–28 L-PGDS, DAUDA displacement (Δ^1–28 L-PGDS [2]): did not bind |
| O=S(=O)(O)c1cccc2cccc(Nc3ccccc3)c12 [ANS, 1-anilinonaphthalene-8-sulfonic acid] | – | – | Kd (Δ^1–28 L-PGDS [3]): 3.4 ± 0.8 µM |
| CCCCCCCC/C=C\CCCCCCCC(=O)NCCO [OEA, oleoylethanolamide] | −0.9 ± 2.1 | > 200 µM | Binding to Δ^1–28 L-PGDS, DAUDA displacement (Δ^1–28 L-PGDS [2]): did not display any appreciable binding |
